These results are taken from ChEMBL document CHEMBL4673214, “Synthesis and antibacterial bioactivities of cationic deacetyl linezolid amphiphiles” (Eur J Med Chem, 2018).

In data set [1] the test system is Klebsiella pneumoniae. The data set is described as follows: Antibacterial activity against carbapenem-resistant Klebsiella pneumoniae clinical isolate 10 assessed as reduction in bacterial growth incubated for 16 to 20 hrs by CLSI-based broth microdilution method. It counts as functional. To be noted: time 16-20 hrs. Summed up:
(§1)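 Clinical isolates tested by broth microdilution in cation-adjusted Mueller-Hinton broth. Cultures grown 4-6 h (~10^8 CFU/mL) were diluted to ~10^6 CFU/mL and mixed 1:1 with compound serial dilutions made from 256 down to 0.5 µg/mL (pre-mixing). Plates held at 37 °C for 16-20 h, then read for growth. Each concentration run in duplicate, whole experiment at least twice.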

In data set [2] the test system is Escherichia coli. The data set is described as follows: Antibiofilm activity against Escherichia coli ATCC 25922 assessed as inhibition of biofilm formation incubated for 24 hrs by crystal violet staining assay. Format: functional. Summed up:
(§2)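 Twofold serial dilutions in MHB received 1:1000-diluted exponential-phase bacteria and were incubated 24 h at 37 °C. Wells were rinsed, stained with 0.1% crystal violet for 10 min and dissolved in ethanol, and OD540 was read. MBIC80 was the concentration inhibiting 80% of biofilm formation versus untreated wells, taken from dose-response curves.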

For data set [3], the system named is Staphylococcus aureus. The data set is described as follows: Antibiofilm activity against 24 hrs preformed biofilm of Staphylococcus aureus ATCC 29213 assessed as biofilm viability at 128 ug/ml incubated for 24 hrs by crystal violet staining analysis (reference value: 18.9 1og10CFU). To be noted: dose 128 µg/ml. It counts as functional.
Data set [4] relates to Staphylococcus aureus. In words: Antibacterial activity against methicillin-resistant Staphylococcus aureus assessed as reduction in bacterial growth following incubation in 50% MHB medium and 50% blood and meaured after incubation with compound for 20 to 24 hrs by agar plate method. Format: functional. To be noted: time 20-24 hrs. The procedure, abridged: (§3)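 Sheep plasma obtained by centrifuging defibrinated blood at 3500 rpm for 10 min; serum isolated in serum tubes. MRSA at 10^5 CFU/mL in 50% MHB plus 50% serum, plasma or blood, or in MHB alone. Compound dilutions (512 to 4 µg/mL, pre-mixing) added 50 µL to 150 µL bacteria, 37 °C for 20-24 h. Then 20 µL plated on MHA, 37 °C 20-24 h; MBC taken as no colonies. Two repeats.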

For data set [5], the system named is Enterobacteriaceae. In words: Antibacterial activity against NDM1 producing carbapenem-resistant Enterobacteriaceae clinical isolate 5 assessed as reduction in bacterial growth incubated for 16 to 20 hrs by CLSI-based broth microdilution method. It counts as functional. To be noted: time 16-20 hrs. The procedure, abridged:
as §1

In data set [6] the test system is Staphylococcus aureus. In words: Antibacterial activity against Staphylococcus aureus ATCC 29213 assessed as reduction in bacterial growth compound preincubated with 50% sheep plasma for 3 hrs followed by incubation for 20 to 24 hrs by agar plate method. Format: functional. The settings on record: time 20-24 hrs. Summed up:
(§4)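 Sheep plasma came from centrifuged defibrinated blood. Compound at 512 µg/mL in 50% water/50% plasma was preincubated at 37 °C for 0, 3 or 6 h, then serially diluted (256 to 4 µg/mL). Dilutions were mixed 1:3 with S. aureus suspension (10^5 CFU/mL) and incubated 20-24 h at 37 °C. MBC was taken as no colonies after 20 µL was plated on agar.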

Data set [7] has as its system Cell membrane. The data set is described as follows: Induction of cytoplasmic membrane depolarization in Staphylococcus aureus ATCC 29213 at 20 ug/ml measured for 12 mins by DiSC35 dye-based fluorescence assay. Format: subcellular. The settings on record: dose 20.0 µg/ml. The procedure, abridged: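 Mid-log bacteria were washed and resuspended at ~10^8 CFU/mL: S. aureus in PBS, E. coli in 5 mM HEPES/5 mM glucose/100 mM KCl (1:1:1). Cells were loaded with diSC35 (10 µM stock) for 30 min (S. aureus) or 40 min (E. coli, plus EDTA). Fluorescence (ex 622/em 670 nm) was read for an 8 min baseline, then every 2 min for 12 min after compound at 20 µg/mL final. Water served as control.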

Data set [8] is described as follows: Hemolytic activity in sheep RBC incubated for 1 hr. The settings on record: sheep red blood cells (erythrocytes). It counts as ADME, cell-based, Ovis aries, Erythrocyte. Summed up: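 Sheep RBCs were resuspended at 5% in PBS and mixed 3:1 with serial dilutions (2560 to 5 µg/mL, pre-mixing levels), then incubated 1 h at 37 °C. After centrifugation, supernatant A540 was read. Hemolysis % was calculated as (A−A0)/(Atotal−A0)×100, with untreated RBCs as 0% and 0.1% Triton X-100 as total lysis.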

Data set [9] relates to Enterobacteriaceae. The data set is described as follows: Antibacterial activity against NDM1 producing carbapenem-resistant Enterobacteriaceae clinical isolate 1 assessed as reduction in bacterial growth incubated for 16 to 20 hrs by CLSI-based broth microdilution method. Format: functional. To be noted: time 16-20 hrs. The procedure, abridged:
as §1

The test system of data set [10] is Cell membrane. In words: Induction of outer membrane permeabilization in Escherichia coli ATCC 25922 at 20 ug/ml measured for 12 mins by NPN dye based fluorescence assay. To be noted: dose 20.0 µg/ml. Summed up:
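Mid-log E. coli in HEPES/glucose/KCl at ~10^8 CFU/mL was preincubated 40 min with N-phenylnaphthylamine (10 µM stock). Fluorescence (ex 350/em 420 nm) was read for an 8 min baseline, then every 2 min for 12 min after compound at 20 µg/mL final. Water served as control.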

Data set [11] relates to Staphylococcus aureus. In words: Antibacterial activity against methicillin-resistant Staphylococcus aureus clinical isolate 7 assessed as reduction in bacterial growth incubated for 16 to 20 hrs by CLSI-based broth microdilution method. Format: functional. To be noted: time 16-20 hrs. Summed up: as §1
In data set [12] the test system is Staphylococcus aureus. The data set is described as follows: Antibacterial activity against Staphylococcus aureus ATCC 29213 assessed as reduction in bacterial growth compound preincubated with 50% sheep plasma for 0 hrs followed by incubation for 20 to 24 hrs by agar plate method. It counts as functional. The settings on record: time 20-24 hrs. Summed up:
as §4

Data set [13] deals with Staphylococcus aureus. In words: Antibacterial activity against methicillin-resistant Staphylococcus aureus clinical isolate 6 assessed as reduction in bacterial growth incubated for 16 to 20 hrs by CLSI-based broth microdilution method. It counts as functional. To be noted: time 16-20 hrs. The procedure, abridged: as §1
Data set [14] can be described thus: Selectivity index, ratio of HC50 for Sheep erythrocytes to MIC for Escherichia coli ATCC 25922. It counts as toxicity.
Data set [15] has as its system Escherichia coli. In words: Resistance ratio of compound MIC for Escherichia coli ATCC 25922 after 20 passages to compound MIC for Escherichia coli ATCC 25922 after 16 to 20 hrs by CLSI-based broth microdilution method. Format: functional. Summed up: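 Serial passaging: after each 24 h MIC assay, cells grown at 1/2 MIC were transferred and the MIC assayed again, for 20 passages. Done with S. aureus, E. coli and MRSA. MIC plotted against days of passage. Experiment repeated twice.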

The test system of data set [16] is Staphylococcus aureus. The data set is described as follows: Antibiofilm activity against 24 hrs preformed biofilm of Staphylococcus aureus ATCC 29213 assessed as biofilm viability at 2 ug/ml incubated for 24 hrs by crystal violet staining analysis (reference value: 18.9 1og10CFU). Format: functional. To be noted: dose 2 µg/ml.
The test system of data set [17] is Klebsiella pneumoniae. The data set is described as follows: Antibacterial activity against carbapenem-resistant Klebsiella pneumoniae clinical isolate 2 assessed as reduction in bacterial growth incubated for 16 to 20 hrs by CLSI-based broth microdilution method. It counts as functional. The settings on record: time 16-20 hrs. The procedure, abridged:
as §1

Data set [18] deals with Staphylococcus aureus. The data set is described as follows: Antibacterial activity against methicillin-resistant Staphylococcus aureus clinical isolate 3 assessed as reduction in bacterial growth incubated for 16 to 20 hrs by CLSI-based broth microdilution method. It counts as functional. To be noted: time 16-20 hrs. The procedure, abridged: as §1
For data set [19], the system named is Staphylococcus aureus. The data set is described as follows: Antibacterial activity against methicillin-resistant Staphylococcus aureus assessed as reduction in bacterial growth following incubation in 50% MHB medium and 50% plasma and meaured after incubation with compound for 20 to 24 hrs by agar plate method. Format: functional. To be noted: time 20-24 hrs. The procedure, abridged:
as §3

Data set [20] has as its system Staphylococcus aureus. The data set is described as follows: Antibiofilm activity against Staphylococcus aureus ATCC 29213 assessed as inhibition of biofilm formation incubated for 24 hrs by crystal violet staining assay. It counts as functional. The procedure, abridged: as §2
Data set [21] has as its system Klebsiella pneumoniae. In words: Antibacterial activity against carbapenem-resistant Klebsiella pneumoniae clinical isolate 4 assessed as reduction in bacterial growth incubated for 16 to 20 hrs by CLSI-based broth microdilution method. Format: functional. To be noted: time 16-20 hrs. The procedure, abridged:
as §1

In brackets after ≈: the same amount, converted by molar mass. Activity calls are given as the source filed them. The calls are words filed in the database; no cut-off is given here.

Regarding `CCCCCCCCCCCN(C[C@H]1CN(c2ccc(N3CCOCC3)c(F)c2)C(=O)O1)C(=O)[C@@H](N)CCCCN.Cl.Cl`, the MIC in the data set on Klebsiella pneumoniae [1] was 16 µg/mL; in the data set with Enterobacteriaceae [5], 8 µg/mL; in the data set on Enterobacteriaceae [9] it was above 64 µg/mL; in the data set with Staphylococcus aureus [11], 2 µg/mL; with Staphylococcus aureus [13], 2 µg/mL; in the data set on Klebsiella pneumoniae [17], 16 µg/mL. For the same compound, the MIC in the data set with Staphylococcus aureus [18] stood at 2 µg/mL; with Klebsiella pneumoniae [21] it was 16 µg/mL. The MBIC80 amounted to 61.9 µg/mL in the data set on Escherichia coli [2] and 25.9 µg/mL in the data set with Staphylococcus aureus [20]. Moreover, the MBIC90 was 72.6 µg/mL with Escherichia coli [2] and 34.1 µg/mL in the data set with Staphylococcus aureus [20]. Further, the Activity is given as 4.7 log10CFU in the data set with Staphylococcus aureus [3] and 13.9 log10CFU in the data set on Staphylococcus aureus [16]. The MBC in the data set with Staphylococcus aureus [4] is above 128 µg/mL; in the data set on Staphylococcus aureus [6], 64 µg/mL; in the data set with Staphylococcus aureus [12], 64 µg/mL; in the data set on Staphylococcus aureus [19] it was 128 µg/mL. In addition, in the data set on Cell membrane [7], the outcome was Active. For the same compound, the HC50 at 1 h in data set [8] was determined as 100 µg/mL. Also, in the data set on Cell membrane [10], the outcome was inactive. Besides, the selectivity ratio in data set [14] was 12.5. In the data set on Escherichia coli [15], the Ratio came to 2.
Regarding `C[C@@H](O)[C@H]1C(=O)N2C(C(=O)O)=C(S[C@@H]3CN[C@H](C(=O)N(C)C)C3)[C@H](C)[C@H]12` [MEROPENEM], the MIC with Klebsiella pneumoniae [1] was 64 µg/mL (≈ 167 µM); in the data set on Enterobacteriaceae [5], 8 µg/mL (≈ 20.9 µM); in the data set with Enterobacteriaceae [9], 32 µg/mL (≈ 83.4 µM); in the data set on Staphylococcus aureus [11], 64 µg/mL (≈ 167 µM); in the data set with Staphylococcus aureus [13], 32 µg/mL (≈ 83.4 µM); with Klebsiella pneumoniae [17], above 64 µg/mL. Also, the MIC in the data set with Staphylococcus aureus [18] and in the data set with Klebsiella pneumoniae [21] was 32 µg/mL (≈ 83.4 µM) throughout. Further, the result with Cell membrane [7] and with Cell membrane [10] was inactive.
